Activation data for 93 compounds are collected here from PubChem BioAssay AID504383 (The Scripps Research Institute Molecular Screening Center, 2011).

Each structure is given as a SMILES string. Screen size: about 2,500 compounds; about 1,200 (48%) were called active. The set was probably picked from earlier hits. The list shows a part of the results. A number with no mark means an inactive call.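 How the source made its calls: active means mean activation above the low control average plus 3 SD, as set in the primary screen (cut at about 12% in these data); inactive means the rest.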

The assay has as its target Troponin I, cardiac muscle (Homo sapiens) + Troponin T, cardiac muscle (Homo sapiens) + Troponin C, slow skeletal and cardiac muscles (Homo sapiens) (UniProt P19429+P45379+P63316). In words: calcium sensitizers of cardiac thin filaments – biochemical, IANBD-TnC fluorescence, triplicate, confirmation (AID 504383).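 Further: 0% = DMSO at 0.472 mM calcium and 100% = DMSO at 2.9 mM calcium.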 The following applies: IANBD-labeled cardiac RTF, Ca2+ sensitivity fluorescence; at 7.2 µM; active compounds read high; scaled from EC20 to saturating calcium; tested at EC20 calcium, 0.472 mM. The gist of the method: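 Assay system: labelled regulated thin filaments / Timing: 15 min at 25 °C / Detection: fluorescence intensity of labelled filaments / Measure: fluorescence gain scaled between EC20 and EC100 calcium controls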
Regarding `N#Cc1cc(C(=O)c2ccccc2O)cn(-c2nccs2)c1=O`, the activation is 45.5% (active).

In the case of `CC1=CC2=NC(=O)/C(=C\c3ccc(-c4cccc(Cl)c4)o3)C(=N)N2O1`, the activation is 101% (active).

With `CC1CCCCN1C(=O)Cn1nnc(-c2cccnc2)n1` (stereo not drawn), the activation is 5.92%.

For `Cc1cccc(C)c1NC(=O)CN(C1CCCCC1)S(C)(=O)=O`, the activation is 9.63%.

Take `O=C(C1=C(O)C(=O)N(c2nccs2)C1c1ccccc1)c1cc2ccccc2o1` (stereo not drawn): the activation was 5.32%.

Consider `O=[N+]([O-])c1cc(-c2nc(-c3ccncc3)no2)ccc1Cl`, for which the activation was 7.62%.

For `NC(=O)c1c(NC(=O)C2COc3ccccc3O2)sc2c1CCN(Cc1ccccc1)C2` (stereo not drawn), the activation is 5.35%.

Take `Cc1ccc(C(C(=O)NC(C)(C)C)N(C(=O)c2csnn2)C2CC2)cc1` (stereo not drawn): the activation was 100% (active).

For the compound `CCN1CC=C2C(C#N)=C(N)C(C#N)(C#N)[C@H](c3ccoc3)[C@H]2C1`, the activation is -0.65%.

As to `CCC(=O)N1CCN(c2nc(C)nc3sc(C)c(C)c23)CC1`, the activation is 4.34%.

`Cc1ccccc1C(=O)NCCCc1ccccc1`: the activation is 0.23%.

Turning to `COc1cc(SC)ccc1C(=O)Nc1nc2ccccc2[nH]1`, the activation was 9.59%.

On to `COCCOC(=O)c1sc(=S)n(CCOC)c1N`, for which the activation is 7.49%.

Consider `Cc1ccc(S(=O)(=O)c2c(N)n(Cc3ccco3)c3nc4ccccc4nc23)cc1`, for which the activation is 8.53%.

With `CC(C)(C)c1ccc(C(=O)N/C(=C\c2cccs2)C(=O)NCc2ccco2)cc1`, the activation was 9.9%.

For `O=C(N/N=C\c1c(O)ccc2ccccc12)c1cncc(Br)c1`, the activation is 20% (active).

On to `COc1cccc2c1C(=O)c1c(O)c3c(c(O)c1C2=O)C[C@](O)(C(C)=O)C[C@H]3O[C@@H]1C[C@@H](N)[C@@H](O)[C@@H](C)O1`, for which the activation is 4.79%.

`CCOC(=O)C(C)Sc1nnc(Cc2cc(=O)[nH]c(=O)[nH]2)n1-c1ccc(Cl)cc1` (stereo not drawn): the activation is 10.2%.

As to `COc1cc(C(=O)Oc2ccccc2/C=N/NC(=O)c2ccc(Cl)cc2)cc(OC)c1OC`, the activation was 61.8% (active).

In the case of `Cc1ccccc1C1CC(=O)Oc2cc(O)ccc21` (stereo not drawn), the activation is -1.84%.

With `Cc1cccc2cc3c(N)c(C(=O)N4CCc5ccccc54)sc3nc12`, the activation is 7.08%.

On to `Nc1c(S(=O)(=O)c2ccccc2)c2nc3ccccc3nc2n1Cc1ccco1`, for which the activation is 79.2% (active).

Take `CC(=O)n1cc(CO)c2ccccc21`: the activation was 262% (active).

With `COc1ccc(CN2CCC(=O)N([C@H](CO)c3ccccc3)CC2)cc1`, the activation was 21.1% (active).

On to `C/C(=N\Nc1nccnc1Cl)c1ccc(Cl)c(Cl)c1`, for which the activation was 5.84%.

On to `C=CCn1cc(/C=C/c2cc[n+](C)cc2)c2ccccc21`, for which the activation is 5.8%.

In the case of `CCOC(=O)c1c(/N=C/c2cccc([N+](=O)[O-])c2O)sc(C)c1C`, the activation is 7.57%.

On to `COC(=O)C1=C(C)NC(=O)/C1=C\N(C)C`, for which the activation is 29.9% (active).

Turning to `CCOC(=O)c1ccc(N=c2sc(C(=O)OC)cc(=O)n2CCCN2CCOCC2)cc1`, the activation was 4.75%.

For the compound `CCC(C)NC(=O)C1CC(=O)N(CCc2ccc(F)cc2)C1` (stereo not drawn), the activation was 331% (active).

Turning to `Cc1ccccc1Cn1cccc1/C=C1/C(=N)N2C=CSC2=NC1=O`, the activation is 14.6% (active).

As for `CSc1nc2c(c(=O)[nH]c(=O)n2C)n1CCCc1ccccc1`, the activation is 3.83%.

As to `COc1ccccc1N1CCN(c2ccc([N+](=O)[O-])cc2Cl)CC1`, the activation is 90.7% (active).

As to `COC(=O)Cc1ccc(NC(=S)NCCCN2CCOCC2)cc1`, the activation was 2.97%.

As to `CCc1ccc[n+](-c2[nH]c(=O)sc2/C=N/NC([S-])=Nc2ccccc2)c1`, the activation was 49.2% (active).

In the case of `CCC1(c2ccccc2)NC(=O)N(CC(=O)Nc2ccc(OC)nc2)C1=O` (stereo not drawn), the activation was 11%.

On to `CC(=O)Nc1sc(/C(C#N)=C\c2cccc(Cl)c2)nc1-c1ccc(C)cc1`, for which the activation was 49.1% (active).

`COc1ccc(S(=O)(=O)N2CN(Cc3ccco3)c3nc4ccccc4nc32)cc1`: the activation was 127% (active).

For the compound `COc1cccc2c1C(=O)c1c(O)c3c(c(O)c1C2=O)CC(O)(C(C)=NNC(=O)c1ccc(Cl)c(Cl)c1)CC3OC1CC(N)C(O)C(C)O1` (stereo not drawn), the activation was 5.43%.

As for `O=C(NCCN1CCOCC1)c1ccccc1N1C(=O)[C@@H]2Cc3c([nH]c4ccccc34)C(c3ccc(F)cc3)N2C1=O` (stereo partly drawn), the activation is 4.51%.

As for `O=C(NCc1cccc(F)c1)c1cccc2c1C(=O)c1ccc(N3CCCC3)cc1S2(=O)=O`, the activation was 8.28%.

In the case of `CC(=O)c1sc2nc(-c3cccs3)cc(C(F)(F)F)c2c1N`, the activation is -0.48%.

In the case of `Cc1cccc(NC2=Nc3ccccc3N3C2=Nc2c(c(C)nn2-c2ccccc2)C3c2ccc(O)c(O)c2)c1` (stereo not drawn), the activation is 362% (active).

For the compound `O=C(C1=NN(c2ccccc2)C2C(=O)N(c3ccccc3Cl)C(=O)C12)c1ccccc1` (stereo not drawn), the activation was 13.6% (active).

As to `CC(=O)NC(CCS(C)(=O)=O)C(=O)Nc1cc(C)on1` (stereo not drawn), the activation was 15.8% (active).

`COC(=O)c1ccc(NC(=O)c2cccc(OC)c2)cc1`: the activation was 14.2% (active).

Turning to `COc1cc2c3nnc(-c4ccc(F)cc4)c-3cn(Cc3ccc(C)cc3)c2cc1OC`, the activation was 3.15%.

Turning to `COCCN(C(=S)Nc1cccc(OC)c1)C1CCN(C(C)=O)CC1`, the activation is 12.8% (active).

With `CCOC(=O)c1c(NC(=O)COC(=O)Cc2ccccc2[N+](=O)[O-])sc(C(=O)N(C)C)c1C`, the activation is 6.12%.

Take `CC(Oc1ccc(F)cc1)C(=O)Nc1sc2c(c1C(=O)NCc1cccnc1)CCCC2` (stereo not drawn): the activation was 83.6% (active).

On to `Cc1ccc2c(c1)[C@H]1[C@H](CO2)[C@H](c2ccccc2)[C@]2(C)C(=O)N(Cc3ccc(F)cc3)CC(=O)N12`, for which the activation was 4.21%.

For the compound `Cc1cccc(CN2C(=O)N/C(=C/c3ccc(C)s3)C2=O)c1`, the activation was 8.39%.

Take `Cc1ccc(N=Cc2sc(O)c3ccccc23)cc1`: the activation is 7.98%.

Regarding `O=C(N/N=C/c1cc(Cl)cc(Cl)c1O)c1ccncc1`, the activation is 17.9% (active).

`Cc1ccc(C(=O)N2C(=O)C(c3ccccc3)Oc3ccccc32)cc1` (stereo not drawn): the activation is 5.01%.

For the compound `CCOC(=O)c1ccc[n+](CC(=O)Nc2cc(C(F)(F)F)ccc2Cl)c1`, the activation is 13% (active).

As for `O=C1/C(=C/c2cccs2)N=C(c2cccs2)N1Nc1ccccc1`, the activation is 18.7% (active).

In the case of `C[C@H]1CN([C@@H](C)CO)C(=O)Cc2cc(NC(=O)CCC(F)(F)F)ccc2O[C@H]1CN(C)S(C)(=O)=O`, the activation was 15.4% (active).

`CCCNC(=O)Cn1c(=O)/c(=C/c2ccc(-c3ccc([N+](=O)[O-])cc3)o2)s/c1=C\C(=O)C(C)(C)C`: the activation was 29.9% (active).

For the compound `CN(C)S(=O)(=O)c1ccc(C(=O)Oc2cc(=O)[nH]c3ccccc23)cc1`, the activation was 10.2%.

With `COc1ccc(C2=NN(C(=O)COC(=O)c3ccc(NC(=O)CC#N)cc3)C(c3ccco3)C2)cc1` (stereo not drawn), the activation was 14.7% (active).

For the compound `CCOC(=O)C1C(=O)NC(SCC(N)=O)=C(C#N)C1c1ccccc1OCC` (stereo not drawn), the activation is 2.57%.

`O=C(NC1CC1)c1cccc2c1C(=O)c1ccc(N3CCC(Cc4ccccc4)CC3)cc1S2(=O)=O`: the activation was 0.64%.

On to `Cc1ccc(CNC(=O)c2ccc(S(=O)(=O)N3CCCCC3)cc2)cc1`, for which the activation was 6.31%.

As for `CNC(=S)N1N=C(c2ccc(Br)cc2)CC1c1ccc(N(C)C)cc1` (stereo not drawn), the activation is 31% (active).

As to `CN(C)NC(=O)c1ccc([N+](=O)[O-])s1`, the activation was 31.3% (active).

In the case of `CCCCn1c(N)c(N(CC(C)C)C(=O)Cc2ccc(S(=O)(=O)N3CCOCC3)s2)c(=O)[nH]c1=O`, the activation is 8.87%.

As for `Nc1c(C(=O)c2ccc(Cl)cc2)sc2nsc(SCCN3CCOCC3)c12`, the activation is 12.7% (active).

Turning to `O=C1CCC[C@@H]2C[C@@]3(C[C@@H]4CCN1[C@H]24)Nc1cc([N+](=O)[O-])ccc1NC3=NC1CCCCC1`, the activation is 41.2% (active).

Regarding `CCCNC(=O)Cn1c(=O)/c(=C\c2ccc(-c3ccc([N+](=O)[O-])cc3)o2)s/c1=C\C(=O)C(C)(C)C`, the activation is 28.6% (active).

Turning to `CC1(C)c2[nH]c3ccccc3c2C[C@H]2C(=O)N(Cc3ccc(F)cc3)C(=O)N21`, the activation is 6.36%.

`CCOc1ccc(NC(=O)c2cccc(OC(=S)N3CCOCC3)c2)cc1`: the activation is 3.8%.

Regarding `CC(C)CCNC(=O)c1ccc2c(SCC(=O)O)c3c(nc2c1)CCC3`, the activation was 35.4% (active).

With `O=C(CC1SC(N2CCCCC2)=NC1=O)Nc1ccc(C(=O)NCc2ccccc2)cc1` (stereo not drawn), the activation was 9.91%.

As for `O=C(O)c1ccc(-n2c(/C=C/c3cccc([N+](=O)[O-])c3)nc3ccccc3c2=O)cc1`, the activation was 15.1% (active).

On to `CC(=O)C1=C(O)CCCC1=NCc1nc2ccccc2[nH]1`, for which the activation is 2.38%.

In the case of `CCCN(CCC)c1nc2c(C)cccn2c(=O)c1/C=C1/SC(=S)N(Cc2ccco2)C1=O`, the activation is 3.6%.

For `Cc1ccccc1S(=O)(=O)Cc1ccc(C(=O)NCCN(C)Cc2ccccc2)o1`, the activation is 28.6% (active).

With `CC(C)(C)c1ccc(-c2n[nH]c(=S)n2CC2CCCO2)cc1` (stereo not drawn), the activation is 101% (active).

Turning to `O=C(c1ccc([N+](=O)[O-])cc1[N+](=O)[O-])n1cnc2ccccc21`, the activation was -1.33%.

Regarding `CN(C)c1ccc(/C=C/c2cc[n+](C)c3ccccc23)cc1`, the activation is 6.25%.

With `O=C1NC(c2ccco2)Nc2sc3c(c21)CCN(Cc1ccccc1)C3` (stereo not drawn), the activation is 11.7% (active).

`COc1ccc(N2CCN(C(=O)Cn3nnc(-c4ccccc4N)n3)CC2)cc1`: the activation is 46.5% (active).

For the compound `COC(=O)c1ccc(Oc2c(F)c(F)nc(N3CCOCC3)c2F)cc1`, the activation was 5.29%.

With `Cc1ccc(C)c(N2CCN(C(=O)c3cc4ccccn4n3)CC2)c1`, the activation is 21.1% (active).

Regarding `O=C1CC(c2ccccc2)=NN1c1ccc([N+](=O)[O-])cc1`, the activation is 10.7%.

In the case of `O=[N+]([O-])c1ccc(N(c2ccccc2)c2ccccc2)cc1`, the activation is 14.5% (active).

For `CSc1nc(C)nc(N/C=C(\C#N)S(=O)(=O)c2ccccc2Cl)n1`, the activation is 6.97%.

With `O=C(OCCN1C(=O)c2cccc3c(N4CCOCC4)ccc(c23)C1=O)c1ccccc1Cl`, the activation is 13.6% (active).

For `O=C(Nc1ccccc1-c1ccccc1)c1ccc(Cl)c([N+](=O)[O-])c1`, the activation is 48.5% (active).

With `CCN(CC)C(=O)Cn1c(C)c(/C=C/c2cc[n+](C)cc2)c2ccccc21`, the activation was 6.95%.

Turning to `CCOc1ccc(CN2CCN(C/C=C/c3ccc(OC)cc3)CC2CCO)cc1` (stereo not drawn), the activation was 7.69%.

As for `O=C(NN1C(=O)/C(=C/c2ccc(O)cc2)SC1=S)c1ccccc1O`, the activation was 9.61%.
